Bioassay records (PubChem)
KCNQ1 act: potentiates or activates the human KCNQ1 potassium channel; P51787; CHO-K1 KCNQ1, thallium flux FluxOR fluorescence; active compounds read high; B-score at 10 µM; 310,000 tested, 0.35% active; AID 2648;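 active = fluorescence ratio B-score, a plate-corrected score, at least three library SD, with initial intensity B-score within 5 SD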
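assay system = CHO-K1 cells stably expressing KCNQ1 | medium = assay buffer, equal DMSO in all wells | timing = 37 °C overnight plating, 90-min dark dye load, 20-min compound pretreatment | measured by = kinetic FluxOR thallium fluorescence, 10-s 1-Hz baseline, 110-s post-stimulus read | measure = fluorescence change relative to baseline, converted to B score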
hERG protect: shields human hERG channel from block by proarrhythmic agents. activation (rescue from dofetilide block), less the hit threshold, % at 10 µM. 310,000 tested, 0.51% active. AID 1511. Q12809. CHO-hERG, FluxOR thallium flux, dofetilide IC70 present;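 active = activation above the mean of controls blocked by dofetilide plus 5 SD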;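 note: thallium influx through hERG after potassium depolarization seen as dye fluorescence rise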
KCNK9 inh: blocks the human KCNK9 two-pore domain potassium channel; AID 488922; HEK293 KCNK9, FluxOR thallium flux fluorescence; active compounds read low; B-score at 10 µM; Q9NPC2; 310,000 tested, 1.2% active;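 active = ratio B-score over 3 SD below the library mean, with starting fluorescence within 5 SD of its mean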;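 note: negative B-score means less thallium flux so channel inhibition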
Target sequence (Q9NPC2 whole entry, looked up, the tested form may be a part): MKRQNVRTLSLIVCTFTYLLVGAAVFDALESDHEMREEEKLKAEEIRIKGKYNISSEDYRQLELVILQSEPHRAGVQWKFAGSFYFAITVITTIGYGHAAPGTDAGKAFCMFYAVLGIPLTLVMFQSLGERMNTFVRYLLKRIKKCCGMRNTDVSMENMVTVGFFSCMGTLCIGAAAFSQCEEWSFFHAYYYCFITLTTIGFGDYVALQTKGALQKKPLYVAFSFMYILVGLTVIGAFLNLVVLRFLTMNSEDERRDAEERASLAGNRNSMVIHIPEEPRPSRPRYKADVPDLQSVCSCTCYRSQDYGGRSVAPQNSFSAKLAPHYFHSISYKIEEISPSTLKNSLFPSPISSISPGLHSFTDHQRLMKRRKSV
KCNK3 inh: human KCNK3 channel inhibition, primary screen. CHO-KCNK3 thallium flux, FluxOR fluorescence; active compounds read low. AID 602410. O14649. 340,000 tested, 0.84% active. B-score at 10 µM;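 active = B-score under library mean minus 4 SD, starting fluorescence ratio at most library mean plus 5 SD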;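 note: more negative B-score means stronger inhibition of thallium flux through KCNK3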
KCNQ1 inh: inhibitors of human KCNQ1 potassium channel; P51787; CHO-K1 KCNQ1, FluxOR thallium flux fluorescence; active compounds read high; B-score at 10 µM; 310,000 tested, 1.3% active;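 active = compounds whose thallium flux B-score, printed positive for inhibition, exceeds three library SD while starting fluorescence stays within three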;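 note: channel opened by potassium depolarization with thallium stimulus after 20 min compound exposure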
Kir21 block: blocks the mouse Kir2.1 inward-rectifier potassium channel; P35561; HEK293-Kir2.1, FluxOR thallium flux fluorescence; active compounds read low; B-score at 10 µM; 310,000 tested, 0.85% active;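 active = fluorescence ratio B-score at or below minus 3 SD of library scores, with starting-brightness B-score within 2 SD, cut at about -4.2 in these data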;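 note: channel flux triggered by added potassium and thallium sulfate stimulus; B-score of peak minus minimum fluorescence over baseline after thallium stimulus; more negative B-score means stronger Kir2.1 block with less thallium influx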
KCNK9 block conf: human KCNK9 inhibitor confirmation. shares compounds with KCNK9 inh. HEK293 KCNK9 cells, FluxOR thallium flux fluorescence. inhibition, % at 10 µM. 4,900 tested, 43% active. AID 492992;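 active = thallium signal inhibited by more than 5 SD of the compound-free buffer control wells, on both duplicate plates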
Kir21 sel: tests whether KCNK9 modulators also affect mouse Kir2.1; shares compounds with KCNK9 inh; Kir2.1 cells, FluxOR thallium flux fluorescence; inhibition, % at 10 µM; 4,900 tested, 4% active; AID 492993;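 active = thallium signal drop more than 5 SD beyond the mean of the no-compound control wells, seen in both duplicate plates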;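 note: signal is fluorescence rise after thallium addition divided by baseline fluorescence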
KCNK9 uninduced: second counter-screen for KCNK9 modulators: effect in non-induced cells | shares compounds with KCNK9 inh | 4,900 tested, 40% active | inhibition, % at 10 µM | non-induced KCNK9-HEK293, FluxOR thallium flux;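 active = thallium signal drop beyond 5 SD of the untreated control mean, on both duplicate plates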
Numbers stand for hits; i = inactive; nt = no result shown. An excerpt weighted towards active compounds, which were near 3.7% of everything screened.

SMILES | KCNQ1 act | hERG protect | KCNK9 inh | KCNK3 inh | KCNQ1 inh | Kir21 block | KCNK9 block conf | Kir21 sel | KCNK9 uninduced
COc1ccc(CCNC(=O)COC(=O)COc2ccc(C#N)cc2)cc1 | i | i | i | i | i | i | nt | nt | nt
Cc1nn(CC(=O)OCC(=O)c2ccc(OC(F)F)cc2)c(C)c1[N+](=O)[O-] | nt | nt | nt | i | nt | nt | nt | nt | nt
Cc1cccc(C(=O)N2c3ccccc3C(=O)OC2c2ccc3c(c2)OCO3)c1 (stereo not given) | i | i | i | i | i | i | nt | nt | nt
CN(C)c1ccc(/C=N/n2c(-c3ccccc3Br)n[nH]c2=S)cc1 | i | i | i | i | i | i | i | i | i
COC(=O)[C@]1(CC(C)C)N[C@H](c2ccc(-c3ccc(F)cc3)c(OC)c2)[C@@H]2C(=O)N(C)C(=O)[C@@H]21 | i | i | -9.1 | i | i | i | 38% | i | 38%
O=C(COC(=O)c1ccc(S(=O)(=O)C(F)F)cc1)NC(=O)NC1CCCCC1 | i | i | i | i | i | i | nt | nt | nt
CC(=O)Nc1cccc(-n2nnc(SCC(=O)N(C)c3ccccc3)n2)c1 | i | i | i | i | i | i | nt | nt | nt
CC1(C)Cc2c(C#N)c(N3CCCC3)nc(-c3ccco3)c2CO1 | i | i | i | i | i | i | i | i | i
O=C(COc1ccccc1)c1cn(CC(=O)N2CCCC2)c2ccccc12 | i | i | i | i | i | i | nt | nt | nt
COc1ccccc1OCCSc1nc2ccccc2n1CC(O)CO (stereo not given) | i | i | i | i | i | i | nt | nt | nt
Cc1ccc[n+](CC(=O)Nc2ccc(N(C)C)cc2)c1 | i | i | i | i | i | i | nt | nt | nt
O=C(OCC(=O)C12CC3CC(CC(C3)C1)C2)c1ccc(O)cc1O | i | i | i | i | i | i | nt | nt | nt
Cc1cc(C)c(CNC(=O)c2cc(C3CC3)nc3c2cnn3C(C)C)c(=O)[nH]1 | nt | nt | nt | i | nt | nt | nt | nt | nt
Cc1cccc(C(=O)OCC(=O)NCCCc2ccccc2)c1O | i | i | i | i | i | i | nt | nt | nt
CCN(CC)S(=O)(=O)c1cc(NC(=O)C(C)N2CCc3ccccc32)ccc1C (stereo not given) | i | i | i | i | i | i | nt | nt | nt
O=C(CN1CCCC1c1ccc2c(c1)OCCO2)NC(=O)Nc1ccccc1 (stereo not given) | nt | nt | nt | i | nt | nt | nt | nt | nt
COc1ccc(C2NC(=O)CCC2[N+](=O)[O-])cc1OC (stereo not given) | i | i | -14.9 | i | i | i | i | i | i
Cc1cc(C(=O)OCC(=O)Nc2nc(-c3ccccc3)cs2)c(C)o1 | i | i | i | i | i | i | nt | nt | nt
CC1(C)Cc2c(sc3c2c(=N)n(Cc2ccco2)c(=O)n3Cc2ccccc2)CO1 | i | i | i | i | i | i | nt | nt | nt
C/C(=N/NC(=O)c1cc2ccccc2cc1O)C1C(=O)c2ccccc2C1=O | i | i | i | i | i | i | nt | nt | nt
COc1ccc(-n2nc(C(=O)NCC(=O)N3CCC(C)CC3)c3ccccc3c2=O)cc1Cl | i | i | i | i | i | i | i | i | i
CCN(CC)c1ccc(/C=N/N2CCN(Cc3ccccc3Cl)CC2)cc1 | i | i | i | i | 6 | i | i | i | i
COc1ccc(NC(=O)c2c3c(nc4ccccc24)CCC3)cc1S(=O)(=O)N1CCOCC1 | i | i | i | i | i | i | nt | nt | nt
CC(=O)Oc1ccccc1N(C(C)=O)S(=O)(=O)c1cccc([N+](=O)[O-])c1 | i | i | i | i | i | i | nt | nt | nt
COc1cccc(OC)c1OCCCCc1c(C)n[nH]c1C | i | i | i | i | i | i | nt | nt | nt
CN(Cc1ccccc1)S(=O)(=O)c1ccc(Cl)c(C(=O)NCCCN2CCOCC2)c1 | i | i | i | i | i | i | nt | nt | nt
